Measurements published in the EternaBench riboswitch data.

Tested on: MS2 coat protein
Test: apparent Kd, MS2 coat protein; higher = weaker binding; RNA-MaP array; FMN 200 µM where present
In short: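 Designs were transcribed by stalled E. coli RNA polymerase on Illumina sequencing-chip clusters. They were titrated with SNAP-549-labelled MS2 coat protein from 0.7 or 1.5 nM, doubling to 3 µM, in 100 mM Tris-HCl pH 7.5, 80 mM KCl, 4 mM MgCl2, BSA, DTT, yeast tRNA and Tween-20, without and then with constant ligand. The apparent Kd is the median of filtered per-cluster fits after normalisation of green signal to red-channel RNA signal and control-cluster median Fmax.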

[1] = designed as: OFF switch for flavin mononucleotide, no ligand
[2] = ligand present: flavin mononucleotide, designed as: OFF switch for flavin mononucleotide
[3] = designed as: ON switch for flavin mononucleotide, no ligand
[4] = ligand present: flavin mononucleotide, designed as: ON switch for flavin mononucleotide

Row | Sequence | apparent Kd [1] [nM] | apparent Kd [2] [nM] | apparent Kd [3] [nM] | apparent Kd [4] [nM]
1 | GUAAGUCAUGUAGGAUAUCCGAGGCGAAGCGUUGGAGAAGGACAUGAGGAUCACCCAUGUUCUAGCGUCUGAGUACAGAUGCAG | 29.4 | 104 |  | 
2 | GAAGGAUGAGCGUAGGAUAUAGGAGGAGUGACAUGAGGAUCACCCAUGUGGUAGGAGGGAGGGUACUAGAAGGACGAGGAAGAGG |  |  | 63.5 | 52.2
3 | GGAUAGGACAGAGGAUAUACGUGCUAGAGAUACUAGCAAUAUUUCCUCACAUGAGGAUCACCCAUGUAGAAGGCUGUCCUAUCG | 6.26 | 73.7 |  | 
4 | GGACAUGUCGUCUACAUGAGGAUCACCCAUGUCGAUAGACAUGAGGAUAUCGAUACAAAUUGUAUCGAGAAGGCAUGCAGGUCC |  |  | 18.7 | 17.7
5 | CGAUAGGACAGAGGAUAUACACAUGAGGAUCACCCAUGUGAUUACAACGCGAAAGCUCCAAACAUGUAGAAGGCUGUCCUAUCG | 18.1 | 21.1 |  | 
6 | AAAAAGGGAGGAUAUACAUGAGGAUCACCCAUGUGAAAAAAAAAAAAAAAAAAAAAAAGUAGAAGGCCCAAAAA | 67.1 | 53.8 |  | 
7 | AUAUAUAACUAAGGAUAUCUGUAUUUUGUUGAAACAUGAGGAUCACCCAUGUUCAUGAAAUUAUAGGAGAAGGUAGAUAUAUAU |  |  | 4.93 | 4.54
8 | CCUCUACAUGAGGAUCACCCAUGUGAGGAUAUCUCGGAGCAGCCACUUAAGGCACUCCAGAGAAGGCACGUGUA | 18 | 25.7 |  | 
9 | ACUUGUAAGCAGAAGGCAGUCAUUAUAUUCGUCAUGUAGACAUGAGGAUCACCCAUGUAUAGUACUGAGGAUAUGCAUCGAUAG | 7.84 | 12.9 |  | 
10 | GUGAGUAGUCAGGAUAUGCUGUACAAAAGUACAGCAGAAGGGAUUACAUGAGGAUCACCCAUGUUUACUUCAUG | 73.1 | 279 |  | 
11 | GUAGCAAUCGGAGGAUAUUCAUGAAACAUGAGGAUCACCCAUGUUAAUAUGGGAGAAGGCCGAUUGCUACAAGAGCGAAAGCUC |  |  | 8.58 | 5.76
12 | UUGGACGUCGUAGGAUAUGUAGGAUAUUCCUACAUGAGGAUCACCCAUGUUGACAUGGAAGAUGGACAGAAGGACGAUGUCCAU |  |  | 983 | 42.1
13 | CACAGGGAUUCAGGAUAUAUUAGCCGAGGCCGCGUAGAAGGGAAAUCCUGACAUGAGGAUCACCCAUGUUAACCCACUUUCCAU |  |  | 28.2 | 28.8
14 | AAUUGGAUCCAGAAGGCAUGGACGACCCGUCACAUUAACAUGAGGAUCACCCAUGUAUAAAGACAUGAGGAUAUGGAUCCUAAA |  |  | 25.7 | 7.99
15 | UGGUACAUGGGAGGAUAUCCUCAAACAUGAGGAUCACCCAUGUAAAAUUAUAAGCCGAAAGGCAUGGAGAAGGCCCAUGUACCU |  |  | 119 | 17
16 | AAGCCUACAAUGGUGUAAUGUACAUGAGGAUCACCCAUGUACAGAAGGUGGAAUGUAAAAGGUGCCAAGGAUAUGUAUGCGGGU | 12.6 | 16.4 |  | 
17 | CUGUAAGAUGUAGGAUAUACAAUAAUAUUGUUAGUAGAAGGACAUGAGGAUCACCCAUGUAUAUAAAUUUUAAAUACUUUUGUG | 40.8 | 31.5 |  | 
18 | GGAUCCAACACAGGAUAUGCUGGACUUUGUCCAGCAGAAGGGUGAAGAACAUGAGGAUCACCCAUGUGGAUCCAUAUAUGUAAU |  |  | 273 | 16.6
19 | GCUGGUCGAGGAUAUAUAUGACGUGCUUCGGCACGAAGGUCACAUGAGGAUCACCCAUGUAGAAGGCGACCAGC | 56.4 | 390 |  | 
20 | UUAUAUAGUGUGAGGAUAUGCUGGUCCUUGGAUCAGCAGAAGGCACAUGAGGAUCACCCAUGUAGUUUAUUUUU | 25.4 | 144 |  | 
21 | GUAUAUAUUACAUGAGGAUCACCCAUGUCAGAACGGGUAAUCAGAAGGUAGUAUUAGAGAAAGAUUAAGGAUAUGAUUAUAUAC |  |  | 231 | 81.1

Row | Sequence | apparent Kd [1] [nM] | apparent Kd [2] [nM] | apparent Kd [3] [nM] | apparent Kd [4] [nM]
22 | GUAGCAUACCAAGGAUAUUCAGGGCUUGGAUAGACAUGAGGAUCACCCAUGUGGCGAAAGUCUAGGGAGAAGGUGGAAUGCUAC |  |  | 16.8 | 15.1
23 | CGCUACAGCCAGAAGGACAUGAGGAUCACCCAUGUAGGAUAUGGGAGACGCGGUCCAGUGUAGAGAAACUACGCUACUGUAGCG |  |  | 87.3 | 73.4
24 | UUGGACGUCCUAGGAUAUGUAGGAUAUUCCUACAUGAGGAUCACCCAUGUUGACAUGGAAGAAGGACAGAAGGACGAUGUCCAU |  |  | 551 | 71.3
25 | GUGCGAGUGCCACAGGAUAUACGUGGAUCGACAUGAGGAUCACCCAUGUAUAUCCUAAUAAUUGCGUAGAAGGGUGGUCAGUCGG |  |  | 786 | 289
26 | CAGGUAGCUACAGGAUAUACACAGCUCAGUAAACUGAGCAAAACAACUACAUGAGGAUCACCCAUGUAGAAGGGUAGCUGCCUG | 17 | 17.1 |  | 
27 | UUCAAGUUGCGAGGAUAUCGUGUUAACAUGAGGAUCACCCAUGUAAAGGUUUAUUAAAUAAUCUUCGAGAAGGCGCUUAAUGUA |  |  | 24.1 | 20.8
28 | GGCAGAGACGUUAACAUGAGGAUCACCCAUGUCGAAGGAGAUGAGGAUAUCGUAUACGAUGUAUAUGAGAAGGCAUGGUCUGCC |  |  | 18.8 | 7.6
29 | AGGGUAGUAGGAUAUACAUGAGGAUCACCCAUGUUUCCAUUGCGUGACUGGUCCUAGUGUAGAAGGGCUAGCAC | 18.6 | 17.6 |  | 
30 | GGGCCGGUGGAGAAGGAGCUUGCGAAACGCAUGCUAGGAUAUCCACAUGAGGAUCACCCAUGUGGGAAUAUCUGAUUUUCGCAG | 4.36 | 4.84 |  | 
31 | UGGUACUAGGGAGGAUAUGGGAAGAUACAUGAGGAUCACCCAUGUUUAAGAAUGCCGAGAGGCAACUAGAAGGCCCUAGUAUCU |  |  | 382 | 18.9
32 | GUGGUCAGACAUGAGGAUCACCCAUGUGGAAUAAAUAAGGUUUAGGAUAUGGAAUAUAGGAUAUACCAGAAGGAAGGGUUGGUG |  |  | 125 | 135
33 | AGCAUGCUAGGAUAUACGGGACAUUAGGGUUCGUUGUGUGGACAUGAGGAUCACCCAUGUAGAAGGAGCGUGCA | 86.6 | 374 |  | 
34 | AAUAAACACACAGGAUAUAGCAUCGUCGGUAUGAACUUAAAGACGACGAUGCUAGAAGGGUGAACACAUGAGGAUCACCCAUGU |  |  | 232 | 39.1
35 | ACGAAGAUACAGAAGGGUAUAUUAGUUAAUUAUAAUUUGGUUAUGCACUACAGGAUAUGUUUAACAUGAGGAUCACCCAUGUUC |  |  | 13.9 | 10.8
36 | GGUUGGCGAGGAUAUACAUGAGGAUCACCCAUGUGGUCCUGCGAUGGUGUCGCCCUUUGUAGAAGGCGCGGGUC | 45 | 42.5 |  | 
37 | UGUAUAUAGGCAGGAUAUACAUGAAUAUAUAUGAUGUAGUAUGAUGUAACAUGAGGAUCACCCAUGUAGAAGGGCCAGUAUAUA | 45.3 | 129 |  | 
38 | CAAUUUAUAACAGGAUAUAUAAUACAAUGGUUAAUAGAAGGGUUUAAUACAUGAGGAUCACCCAUGUCAUGUGUCAUAAUUACC | 23 | 17.1 |  | 
39 | AUCCUACAUGAGGAUCACCCAUGUAAGGAUAUGCGGCGACGAGAUUGUCUAUACGGCCGCAGAAGGUACCCGGG | 16.1 | 18.6 |  | 
40 | AAAACAUGAGGAUCACCCAUGUUUAGAUCGGUCAAUAGAAGUGAGGAUAUACGAAGUUAAGGCUGGUAGAAGGCACUGGGUACA |  |  | 32.4 | 32.2
41 | GAUCAACAUGAGGAUCACCCAUGUGAGGAUAUGAUACUAUGUACUUCGGUACAUAGUAUCAGAAGGCACUAGGA | 65.6 | 192 |  | 
